This is an account of results in ChEMBL document CHEMBL1138738, “Synthesis, in vitro pharmacology, structure-activity relationships, and pharmacokinetics of 3-alkoxy-2-amino-6-fluorobicyclo[3.1.0]hexane-2,6-dicarboxylic acid derivatives as potent and selective group II metabotropic glutamate receptor antagonists” (J Med Chem, 2004).

Usually half-life stands for the time in which the quantity being followed falls by half. Low readings indicate rapid decline, high ones slow decline. In general, Tmax refers to the time at which the peak concentration occurs. A word on the pIC50: it is the IC50 on a negative log10 scale, so that one unit is a factor of ten. A high value points to a low IC50. Usually pKi stands for −log10 of the Ki, conventionally taken in molar units. A high value points to a small Ki. Usually pEC50 stands for the negative decadic logarithm of the EC50, by convention in mol/L. A higher pEC50 goes with a low EC50. As a reminder, the Cmax is the peak of the concentration-time curve.

A short description of data set [1]: Half-life in rat plasma upon oral dose of 10 mg/kg. The class given is ADME, organism-based. The arrangement: dose 10 mg/kg, route oral. A digest of the protocol:
(§1)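 Rats given a single peroral dose of 10 mg/kg. Plasma and cerebrum were sampled at 1, 3, 6 and 24 h. Concentrations were measured by LC/ESI-MS/MS using an internal standard. Detection limits were 1 ng/mL in plasma and 1.5 ng/g in brain. Tmax, Cmax, terminal half-life (lambda z) and predicted AUCinf were derived from the mean time-course levels.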

Data set [2] in a line: Maximum time required to achieve peak plasma concentration upon oral dose of 30 mg/kg to rats. It is filed as ADME, organism-based. The arrangement: dose 30 mg/kg, route oral. Particulars: rat. A digest of the protocol:
(§2)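 Fasted rats were dosed orally at 3, 10 or 30 mg/kg. Plasma concentration-time profiles were measured by LC/ESI-MS/MS. Cmax, Tmax, elimination half-life and AUCinf were derived per dose group and reported as mean ± deviation.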

Data set [3] in a line: Maximum time required to achieve peak plasma concentration upon oral dose of 3 mg/kg to rats. Particulars: rat. The class given is ADME, organism-based. The arrangement: dose 3 mg/kg, route oral. An outline of the steps: as §2
A short description of data set [4]: Half-life in rat brain upon oral dose of 10 mg/kg. The class given is ADME, organism-based. The arrangement: dose 10 mg/kg, route oral. A digest of the protocol:
as §1

A short description of data set [5]: Half-life in rat upon oral dose of 3 mg/kg. The note with it: in vivo. It is filed as ADME, organism-based. The arrangement: dose 3 mg/kg, route oral. A digest of the protocol: as §2
The nature of data set [6]: Concentration of compound in brain of rat after 3h of oral dose 10 mg/kg. The arrangement: dose 10 mg/kg, route oral. The class given is ADME, organism-based. An outline of the steps: as §1
Data set [7] can be described thus: Concentration of compound in plasma of rat after 3h of oral dose 10 mg/kg. The class given is ADME, organism-based. The arrangement: dose 10 mg/kg, route oral. A digest of the protocol:
as §1

The target in data set [8] is T1, Metabotropic glutamate receptor 2 (Rattus norvegicus, UniProt P31421). The data set is described as follows: Concentration required to inhibit metabotropic glutamate receptor 2 activity of rat expressed in CHO cells. The class given is cell-based.
In data set [9] the target is T1, Metabotropic glutamate receptor 2. Nature of the data set: Binding affinity towards metabotropic glutamate receptor 2 of rat expressed in CHO cells was determined by using [3H]MGS-0008. The class given is cell-based.
Data set [10] has the same target. Nature of the data set: Effective concentration for agonistic activity towards metabotropic glutamate receptor 2 of rat expressed in CHO cells. The class given is functional, cell-based.
Data set [11] is described as follows: Maximum time required to achieve peak plasma concentration upon oral dose of 10 mg/kg to rats. It is filed as ADME, organism-based. The note with it: rat. The arrangement: dose 10 mg/kg, route oral. An outline of the steps: as §2
A short description of data set [12]: Half-life in rat upon oral dose of 30 mg/kg. The class given is ADME, organism-based. The arrangement: dose 30 mg/kg, route oral. Particulars: in vivo. A digest of the protocol:
as §2

Data set [13] can be described thus: Concentration of compound in plasma of rat after 24 hr of oral dose 10 mg/kg. The arrangement: dose 10 mg/kg, route oral. It is filed as ADME, organism-based. A digest of the protocol: as §1
The nature of data set [14]: Peak plasma concentration in rats upon oral dose of 3 mg/kg. Particulars: rat. It is filed as ADME, organism-based. The arrangement: dose 3 mg/kg, route oral. A digest of the protocol:
as §2

The nature of data set [15]: Concentration of compound in plasma of rat after 1 hr of oral dose 10 mg/kg. The arrangement: dose 10 mg/kg, route oral. It is filed as ADME, organism-based. An outline of the steps: as §1
A short description of data set [16]: Peak plasma concentration in rats upon oral dose of 30 mg/kg. It is filed as ADME, organism-based. The arrangement: dose 30 mg/kg, route oral. Particulars: rat. A digest of the protocol: as §2
A short description of data set [17]: Maximum time required to achieve peak plasma concentration in rat brain upon oral dose of 10 mg/kg. It is filed as ADME, organism-based. The arrangement: dose 10 mg/kg, route oral. A digest of the protocol:
as §1

A short description of data set [18]: Concentration of compound in brain of rat after 1 hr of oral dose 10 mg/kg. The arrangement: dose 10 mg/kg, route oral. The class given is ADME, organism-based. An outline of the steps: as §1
The target of data set [19] is T2, Metabotropic glutamate receptor 3 (Rattus norvegicus, UniProt P31422). The data set is described as follows: Binding affinity towards metabotropic glutamate receptor 3 of rat expressed in CHO cells was determined by using [3H]MGS-0008. The class given is cell-based.
Data set [20] can be described thus: Peak plasma concentration in rat brain upon oral dose of 10 mg/kg. It is filed as ADME, organism-based. The arrangement: dose 10 mg/kg, route oral. A digest of the protocol: as §1
Data set [21] can be described thus: Concentration of compound in plasma of rat after 6 hr of oral dose 10 mg/kg. The class given is ADME, organism-based. The arrangement: dose 10 mg/kg, route oral. An outline of the steps:
as §1

Data set [22] is described as follows: Peak plasma concentration in rats upon oral dose of 10 mg/kg. The class given is ADME, organism-based. The arrangement: dose 10 mg/kg, route oral. Particulars: rat. A digest of the protocol:
as §2

A short description of data set [23]: Half-life in rat upon oral dose of 10 mg/kg. It is filed as ADME, organism-based. The arrangement: dose 10 mg/kg, route oral. The note with it: in vivo. A digest of the protocol:
as §2

Data set [24] in a line: Concentration of compound in brain of rat after 6 hr of oral dose 10 mg/kg. The class given is ADME, organism-based. The arrangement: dose 10 mg/kg, route oral. An outline of the steps: as §1
Data set [25] in a line: Peak plasma concentration in rat plasma upon oral dose of 10 mg/kg. The arrangement: dose 10 mg/kg, route oral. It is filed as ADME, organism-based. A digest of the protocol:
as §1

The nature of data set [26]: Concentration of compound in brain of rat after 24 hr of oral dose 10 mg/kg. It is filed as ADME, organism-based. The arrangement: dose 10 mg/kg, route oral. An outline of the steps: as §1
A short description of data set [27]: Maximum time required to achieve peak plasma concentration in rat plasma upon oral dose of 10 mg/kg. The arrangement: dose 10 mg/kg, route oral. It is filed as ADME, organism-based. An outline of the steps: as §1
In data set [28] the target is T3, Metabotropic glutamate receptor 1 (Rattus norvegicus, UniProt P23385). Nature of the data set: Effective concentration for agonistic activity towards metabotropic glutamate receptor 1 of rat expressed in CHO cells. It is filed as functional, cell-based.
In data set [29] the target is Metabotropic glutamate receptor 4 (Rattus norvegicus, UniProt P31423). The data set is described as follows: Concentration required to inhibit metabotropic glutamate receptor 4 activity of rat expressed in CHO cells. The class given is cell-based.
The target of data set [30] is T3, Metabotropic glutamate receptor 1. The data set is described as follows: Concentration required to inhibit metabotropic glutamate receptor 1 activity of rat expressed in CHO cells. The class given is cell-based.
The target in data set [31] is T2, Metabotropic glutamate receptor 3. The data set is described as follows: Effective concentration for agonistic activity towards metabotropic glutamate receptor 3 of rat expressed in CHO cells. The class given is functional, cell-based.
Data set [32] has as its target T4, Metabotropic glutamate receptor 5 (Rattus norvegicus, UniProt P31424). The data set is described as follows: Concentration required to inhibit metabotropic glutamate receptor 5 activity of rat expressed in CHO cells. The class given is cell-based.
In data set [33] the target is T2, Metabotropic glutamate receptor 3. The data set is described as follows: Concentration required to inhibit metabotropic glutamate receptor 3 activity of rat expressed in CHO cells. It is filed as cell-based.
Data set [34] has as its target T4, Metabotropic glutamate receptor 5. Nature of the data set: Effective concentration for agonistic activity towards metabotropic glutamate receptor 5 of rat expressed in CHO cells. The class given is functional, cell-based.
Data set [35] concerns the target T5, Metabotropic glutamate receptor 6 (Rattus norvegicus, UniProt P35349). The data set is described as follows: Concentration required to inhibit metabotropic glutamate receptor 6 activity of rat expressed in CHO cells. The class given is cell-based.
The target in data set [36] is T5, Metabotropic glutamate receptor 6. Nature of the data set: Effective concentration for agonistic activity towards metabotropic glutamate receptor 6 of rat expressed in CHO cells. The class given is functional, cell-based.
Data set [37] addresses Metabotropic glutamate receptor 7 (Rattus norvegicus, UniProt P35400). Nature of the data set: Binding affinity towards metabotropic glutamate receptor 7 of rat expressed in CHO cells was determined by using [3H]LY341495.

pEC50, pIC50, pKi: −log10 of the molar value. Where only a bound is given, the exact number is not on record here.

T2 sequence (P31422 whole entry): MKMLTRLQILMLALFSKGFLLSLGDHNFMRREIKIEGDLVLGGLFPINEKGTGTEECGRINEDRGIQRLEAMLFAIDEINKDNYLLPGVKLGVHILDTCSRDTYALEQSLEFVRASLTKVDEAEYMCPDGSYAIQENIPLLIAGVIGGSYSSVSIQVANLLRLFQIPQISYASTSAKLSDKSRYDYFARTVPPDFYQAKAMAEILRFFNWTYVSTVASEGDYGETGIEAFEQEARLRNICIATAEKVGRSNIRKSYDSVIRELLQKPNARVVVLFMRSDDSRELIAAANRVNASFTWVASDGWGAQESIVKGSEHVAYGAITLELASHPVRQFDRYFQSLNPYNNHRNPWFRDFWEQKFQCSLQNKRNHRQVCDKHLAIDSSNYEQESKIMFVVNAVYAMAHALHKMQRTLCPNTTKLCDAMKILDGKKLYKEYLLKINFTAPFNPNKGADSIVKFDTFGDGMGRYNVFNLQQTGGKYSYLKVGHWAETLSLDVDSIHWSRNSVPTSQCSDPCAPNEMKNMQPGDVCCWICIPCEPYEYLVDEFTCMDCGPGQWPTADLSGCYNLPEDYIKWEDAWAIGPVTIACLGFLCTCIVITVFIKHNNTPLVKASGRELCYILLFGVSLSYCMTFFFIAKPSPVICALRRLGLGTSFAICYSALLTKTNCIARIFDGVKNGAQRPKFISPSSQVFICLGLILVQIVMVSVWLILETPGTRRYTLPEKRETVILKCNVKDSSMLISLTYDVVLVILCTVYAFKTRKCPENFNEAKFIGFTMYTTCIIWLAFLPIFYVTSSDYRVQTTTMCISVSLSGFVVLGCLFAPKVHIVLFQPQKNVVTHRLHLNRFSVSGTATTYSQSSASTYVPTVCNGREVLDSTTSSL
T5 sequence (P35349 whole entry): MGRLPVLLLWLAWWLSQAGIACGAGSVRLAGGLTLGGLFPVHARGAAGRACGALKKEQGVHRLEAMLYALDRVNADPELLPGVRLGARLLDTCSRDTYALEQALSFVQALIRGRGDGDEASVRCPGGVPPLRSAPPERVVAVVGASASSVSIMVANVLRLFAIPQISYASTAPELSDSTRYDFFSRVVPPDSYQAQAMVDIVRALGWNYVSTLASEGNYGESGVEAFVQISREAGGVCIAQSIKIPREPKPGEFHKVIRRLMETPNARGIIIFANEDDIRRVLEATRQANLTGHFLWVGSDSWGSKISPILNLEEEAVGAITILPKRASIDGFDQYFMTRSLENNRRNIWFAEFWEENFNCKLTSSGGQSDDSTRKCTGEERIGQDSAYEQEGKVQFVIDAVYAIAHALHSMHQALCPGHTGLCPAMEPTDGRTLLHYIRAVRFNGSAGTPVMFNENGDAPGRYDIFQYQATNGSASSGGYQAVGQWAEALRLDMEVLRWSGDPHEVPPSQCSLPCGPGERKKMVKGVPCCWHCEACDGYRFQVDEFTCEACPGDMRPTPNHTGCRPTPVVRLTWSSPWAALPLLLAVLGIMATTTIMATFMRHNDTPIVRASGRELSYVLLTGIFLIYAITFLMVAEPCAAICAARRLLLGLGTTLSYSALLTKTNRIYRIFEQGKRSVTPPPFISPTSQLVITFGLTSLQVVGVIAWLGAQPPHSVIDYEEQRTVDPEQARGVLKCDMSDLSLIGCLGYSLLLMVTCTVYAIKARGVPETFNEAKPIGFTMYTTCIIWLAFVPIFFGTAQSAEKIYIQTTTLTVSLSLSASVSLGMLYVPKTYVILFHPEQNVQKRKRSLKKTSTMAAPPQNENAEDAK
T4 sequence (P31424 whole entry): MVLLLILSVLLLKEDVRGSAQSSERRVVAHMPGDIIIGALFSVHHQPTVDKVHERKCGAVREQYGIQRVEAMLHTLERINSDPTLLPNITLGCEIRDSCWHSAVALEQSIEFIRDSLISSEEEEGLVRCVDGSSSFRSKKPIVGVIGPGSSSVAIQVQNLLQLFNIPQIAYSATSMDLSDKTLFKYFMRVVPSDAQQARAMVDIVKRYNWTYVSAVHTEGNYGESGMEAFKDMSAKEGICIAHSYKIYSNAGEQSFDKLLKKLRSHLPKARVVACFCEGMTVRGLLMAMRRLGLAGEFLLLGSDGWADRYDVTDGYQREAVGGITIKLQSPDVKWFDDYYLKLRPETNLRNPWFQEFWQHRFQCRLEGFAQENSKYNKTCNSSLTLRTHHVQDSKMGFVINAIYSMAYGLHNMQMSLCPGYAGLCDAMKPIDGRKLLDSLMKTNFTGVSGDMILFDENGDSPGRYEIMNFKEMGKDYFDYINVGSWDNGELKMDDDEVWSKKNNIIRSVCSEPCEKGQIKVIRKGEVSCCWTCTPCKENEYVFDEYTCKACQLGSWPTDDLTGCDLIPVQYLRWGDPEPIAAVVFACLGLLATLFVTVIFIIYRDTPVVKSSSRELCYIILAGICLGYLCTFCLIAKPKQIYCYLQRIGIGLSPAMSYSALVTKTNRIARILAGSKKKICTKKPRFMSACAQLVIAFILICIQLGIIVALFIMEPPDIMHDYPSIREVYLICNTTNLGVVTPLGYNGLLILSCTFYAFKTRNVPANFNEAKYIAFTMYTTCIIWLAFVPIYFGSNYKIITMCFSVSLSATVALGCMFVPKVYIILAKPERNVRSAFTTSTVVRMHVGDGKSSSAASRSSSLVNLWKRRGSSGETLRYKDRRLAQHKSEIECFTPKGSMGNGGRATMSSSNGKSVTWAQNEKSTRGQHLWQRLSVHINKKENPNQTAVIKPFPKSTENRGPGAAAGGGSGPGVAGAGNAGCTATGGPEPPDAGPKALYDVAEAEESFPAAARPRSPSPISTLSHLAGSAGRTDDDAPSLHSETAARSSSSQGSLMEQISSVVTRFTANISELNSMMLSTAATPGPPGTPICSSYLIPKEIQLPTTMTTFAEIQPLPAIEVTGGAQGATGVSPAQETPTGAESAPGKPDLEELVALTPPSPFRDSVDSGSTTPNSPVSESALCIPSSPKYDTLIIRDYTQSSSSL
T3 sequence (P23385 whole entry): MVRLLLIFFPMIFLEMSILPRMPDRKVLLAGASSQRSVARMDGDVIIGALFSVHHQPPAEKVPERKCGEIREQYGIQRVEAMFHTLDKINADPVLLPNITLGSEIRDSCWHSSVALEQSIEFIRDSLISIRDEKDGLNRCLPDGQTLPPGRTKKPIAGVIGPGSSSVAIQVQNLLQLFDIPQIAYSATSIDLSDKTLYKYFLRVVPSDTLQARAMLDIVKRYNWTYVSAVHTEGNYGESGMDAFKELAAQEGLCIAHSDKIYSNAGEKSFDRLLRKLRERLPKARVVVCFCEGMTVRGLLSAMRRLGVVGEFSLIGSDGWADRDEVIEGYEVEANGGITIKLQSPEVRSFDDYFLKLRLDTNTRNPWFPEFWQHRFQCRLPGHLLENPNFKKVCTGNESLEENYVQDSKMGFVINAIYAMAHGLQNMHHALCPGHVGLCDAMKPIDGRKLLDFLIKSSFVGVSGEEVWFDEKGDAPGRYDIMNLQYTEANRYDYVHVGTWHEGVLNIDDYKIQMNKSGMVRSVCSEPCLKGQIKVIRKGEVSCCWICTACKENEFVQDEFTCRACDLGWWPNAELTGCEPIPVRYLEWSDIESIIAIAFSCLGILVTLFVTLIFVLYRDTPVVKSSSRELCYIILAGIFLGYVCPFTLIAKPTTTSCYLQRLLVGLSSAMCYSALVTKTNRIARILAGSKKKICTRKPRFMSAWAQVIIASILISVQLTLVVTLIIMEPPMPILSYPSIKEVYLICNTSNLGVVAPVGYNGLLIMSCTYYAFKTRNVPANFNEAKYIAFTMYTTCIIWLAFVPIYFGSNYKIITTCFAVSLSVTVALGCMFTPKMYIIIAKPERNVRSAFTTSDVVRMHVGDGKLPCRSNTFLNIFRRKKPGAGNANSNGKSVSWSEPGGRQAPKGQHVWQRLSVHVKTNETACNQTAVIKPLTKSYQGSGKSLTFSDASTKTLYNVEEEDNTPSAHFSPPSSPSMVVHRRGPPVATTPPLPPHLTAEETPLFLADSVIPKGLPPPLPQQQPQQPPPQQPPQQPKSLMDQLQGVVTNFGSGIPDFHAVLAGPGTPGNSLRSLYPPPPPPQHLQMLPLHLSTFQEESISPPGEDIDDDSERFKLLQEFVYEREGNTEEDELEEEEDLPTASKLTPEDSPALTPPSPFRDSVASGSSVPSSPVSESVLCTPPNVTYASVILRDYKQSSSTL
T1 sequence (P31421 whole entry): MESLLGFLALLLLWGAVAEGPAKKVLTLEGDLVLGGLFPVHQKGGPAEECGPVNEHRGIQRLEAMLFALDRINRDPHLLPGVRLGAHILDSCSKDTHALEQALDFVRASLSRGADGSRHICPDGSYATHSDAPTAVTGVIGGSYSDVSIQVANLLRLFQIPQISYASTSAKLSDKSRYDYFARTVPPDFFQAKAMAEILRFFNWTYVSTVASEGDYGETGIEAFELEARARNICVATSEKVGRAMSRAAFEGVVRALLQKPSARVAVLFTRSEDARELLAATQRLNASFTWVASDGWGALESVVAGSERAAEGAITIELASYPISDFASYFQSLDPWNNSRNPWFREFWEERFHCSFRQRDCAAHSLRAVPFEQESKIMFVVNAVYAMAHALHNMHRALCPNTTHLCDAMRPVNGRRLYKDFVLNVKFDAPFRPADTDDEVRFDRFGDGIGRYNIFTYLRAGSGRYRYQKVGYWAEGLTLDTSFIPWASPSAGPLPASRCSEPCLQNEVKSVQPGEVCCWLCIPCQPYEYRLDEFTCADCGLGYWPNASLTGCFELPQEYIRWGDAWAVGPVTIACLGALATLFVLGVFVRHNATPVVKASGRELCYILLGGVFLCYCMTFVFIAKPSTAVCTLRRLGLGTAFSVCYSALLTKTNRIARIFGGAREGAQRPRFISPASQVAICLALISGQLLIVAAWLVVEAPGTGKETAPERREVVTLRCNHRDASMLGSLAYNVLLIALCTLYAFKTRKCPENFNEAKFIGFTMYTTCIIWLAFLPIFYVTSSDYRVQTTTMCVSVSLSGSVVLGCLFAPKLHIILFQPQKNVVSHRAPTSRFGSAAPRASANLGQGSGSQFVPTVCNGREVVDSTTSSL

`N[C@]1(C(=O)O)[C@H]2[C@@H](C[C@H]1OCc1ccc(F)c(F)c1)[C@]2(F)C(=O)O`: the half-life in [1] is 2.8 h; in data set [4], 19.5 h; in data set [5], 3.47 h; in data set [12], 3.62 h; in data set [23], 1.78 h. Also, the Tmax in [2] stood at 1.2 h; in data set [3] it was 1.3 h; in [11], 1.7 h; in [17], 3 h; in [27], 1 h. Besides, the concentration at 3 h in data set [6] amounted to 3.11 ng/mL; in data set [7], 179 ng/mL. Further, the pIC50 in [8] is 7.39. The pKi was 8.64 in data set [9] and 8.52 in data set [19]. In data set [10], this molecule showed a pEC50 of under 4.00. In addition, the concentration at 24 h in data set [13] was 0.8 ng/mL; in data set [26], 1.39 ng/mL. The Cmax in data set [14] was 82.3 ng/mL; in data set [16] it was 635 ng/mL; in data set [20] it was 3.11 ng/mL; in data set [22] it was 297 ng/mL; in data set [25], 213 ng/mL. Besides, the concentration at 1 h in data set [15] was 213 ng/mL; in [18], 3.06 ng/mL. Besides, the results for the concentration at 6 h in [21] and in data set [24] were 41.1 ng/mL and 2.4 ng/mL, respectively.

As for `N[C@]1(C(=O)O)[C@H]2[C@@H](C[C@H]1OCc1ccc(Cl)c(Cl)c1)[C@]2(F)C(=O)O`, the negative-log EC50 (pEC50) in data set [28], in [31], in data set [10], in [34] and in data set [36] was under 4.00 each time. The half-life in data set [1] was 2.3 h; in data set [4], 10.9 h; in data set [5], 2.15 h; in data set [12], 2.77 h; in data set [23], 2.76 h. Further, the Tmax in data set [2] worked out at 3.3 h; in data set [3] it was 2 h; in data set [11], 2.7 h; in data set [17], 6 h; in data set [27], 6 h. Also, the pIC50 in [29] is 5.76; in [30] it was 4.03; in data set [32], 3.93; in data set [33], 7.62; in data set [35], 5.69. For the same molecule, the concentration at 3 h in data set [6] is 8.02 ng/mL; in [7] it was 429 ng/mL. Also, the values for the pKi in data set [9], in data set [19] and in [37] were 8.62, 8.35 and 6.18, respectively. Further, the figures for the concentration at 24 h in data set [13] and in data set [26] were 2.1 ng/mL and 4.22 ng/mL, respectively. In addition, the Cmax in [14] came out at 214 ng/mL; in data set [16] it was 2960 ng/mL; in data set [20], 13.2 ng/mL; in data set [22] it was 932 ng/mL; in data set [25] it was 492 ng/mL. For the same molecule, the concentration at 1 h in data set [15] stood at 364 ng/mL; in data set [18], 3.88 ng/mL. The concentration at 6 h in data set [21] turned out to be 492 ng/mL; in data set [24] it was 13.2 ng/mL.

Take `N[C@](CC1c2ccccc2Oc2ccccc21)(C(=O)O)[C@H]1C[C@@H]1C(=O)O`: the pEC50 in [28], in data set [34] and in data set [36] was under 4.00 throughout. In addition, the pIC50 was 5.58 in data set [29], 5.05 in [30], 4.94 in data set [32] and 5.94 in [35]. The pKi in data set [37] is 6.96.
